Measured values pooled from the literature.
Target: Tyrosine-protein kinase Lck (LCK, Homo sapiens, UniProt P06239)

| SMILES | test | setting | endpoint | result |
| --- | --- | --- | --- | --- |
| C#Cc1n[nH]c2c(-c3cn([C@@H](C)c4ccccn4)c(=O)[nH]c3=O)cc(F)cc12 | enzyme activity, inhibitor | 0.1 µM | inhibition | 8.8% |
| Nc1ncc(-c2nc(N3CCOCC3)nc(N3CCOCC3)n2)c(C(F)F)n1 | enzyme activity, inhibitor | 10 µM | remaining activity | 92% |
| Cc1nn(C)cc1-c1nc2c(N3CCN(Cc4ccc(Cl)cc4)CC3)c(Cl)cnc2[nH]1 | binding, competition with immobilised ligand | 1 µM | remaining binding | 100% |
| O=c1[nH]c2ccccc2n1C1CCN(Cc2ccc(-c3[nH]c4cc5ncnc5cc4nc3-c3ccccc3)cc2)CC1 | enzyme activity, inhibitor | 0.5 µM | remaining activity | 98.2% |
| COc1ncccc1-c1cnn2ccc(N3CCN(C(=O)OC(C)C)CC3)nc12 | binding, competition with immobilised ligand | 1 µM | remaining binding | 100% |
| Cn1cc(-c2cc(F)cc(N3CCn4c(cc5c4CCCC5)C3=O)c2CO)cc(Nc2ccc(N3CCN(C4COC4)CC3)cn2)c1=O | enzyme activity, inhibitor | 0.1 µM | inhibition | -1% |
| N#CC1(c2ccccn2)CCN(Cc2cc(C(=O)O)c(=O)n3ccccc23)CC1 | cell-free assay, competition with immobilised ligand | 1 µM | remaining binding | 97% |
| Clc1ccc2c(C3CCN(CCc4c[nH]c5ccccc45)CC3)c[nH]c2c1 | enzyme activity, inhibitor | 10 µM | inhibition | 66% |
| CC(C)(C)c1cc(C=C(C#N)C#N)cc(Br)c1O | enzyme activity, inhibitor | 0.5 µM | remaining activity | 87.8% |
| Cn1cncc1[C@](O)(COc1ccc(C#N)cc1-c1ccc(OC(F)(F)F)cc1)c1ccc(C#N)cc1 | cell-free assay, competition with immobilised ligand | 1 µM | remaining binding | 82% |
| C#Cc1n[nH]c2c(-c3cn([C@@H](C)c4ccccc4)c(=O)[nH]c3=O)cc(F)cc12 | enzyme activity, inhibitor | 0.1 µM | inhibition | 10.5% |
